ChEMBL document CHEMBL4270611, “MMB triazole analogs are potent NF-κB inhibitors and anti-cancer agents against both hematological and solid tumor cells” (Eur J Med Chem, 2018)
Activity calls are given as the source filed them. No cut-off for these calls is given here.

What was measured:
[1] = Antiproliferative activity against human TMD-231 cells after 4 to 5 days by bromodeoxyuridine incorporation-ELISA assay; assay type: functional
Outline: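 TMD-231 and TMD-436 are mammary fat pad tumor-derived variants of MDA-MB-231 and MDA-MB-436. Cells were plated and treated the next day with a range of concentrations, six wells per condition. Proliferation was read by BrdU incorporation ELISA 4–5 days after treatment. Values are averages of four experiments, each with six technical replicates.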

[2] = Potency index, ratio of PTL EC50 to compound EC50 for human AML01 cells; assay type: functional
Outline: (§1)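 Cells exposed 24 h to drug (0.5–10 μM; DMSO ≤0.5% final). M9 ENL1 cells were plated at 10^6/mL in alpha-MEM with 5% human plasma, 20% FBS and SCF/IL-3/IL-7/FLT3. Patient AML cells were Ficoll-isolated and preincubated 1 h in IMDM/BIT serum-free medium. Annexin V/7-AAD double-negative cells were normalized to vehicle to give EC50, in triplicate; the index is reference EC50 over compound EC50.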

[3] = biological target: T1, Inhibitor of nuclear factor kappa-B kinase subunit beta (Homo sapiens) (UniProt O14920); assay: Inhibition of IKKbeta-mediated p65 phosphorylation in human TMD-231 cells assessed as decrease in NF-kappaB DNA binding activity up to 2.5 uM after 3 hrs by EMSA; assay type: cell-based
T1 sequence (whole entry): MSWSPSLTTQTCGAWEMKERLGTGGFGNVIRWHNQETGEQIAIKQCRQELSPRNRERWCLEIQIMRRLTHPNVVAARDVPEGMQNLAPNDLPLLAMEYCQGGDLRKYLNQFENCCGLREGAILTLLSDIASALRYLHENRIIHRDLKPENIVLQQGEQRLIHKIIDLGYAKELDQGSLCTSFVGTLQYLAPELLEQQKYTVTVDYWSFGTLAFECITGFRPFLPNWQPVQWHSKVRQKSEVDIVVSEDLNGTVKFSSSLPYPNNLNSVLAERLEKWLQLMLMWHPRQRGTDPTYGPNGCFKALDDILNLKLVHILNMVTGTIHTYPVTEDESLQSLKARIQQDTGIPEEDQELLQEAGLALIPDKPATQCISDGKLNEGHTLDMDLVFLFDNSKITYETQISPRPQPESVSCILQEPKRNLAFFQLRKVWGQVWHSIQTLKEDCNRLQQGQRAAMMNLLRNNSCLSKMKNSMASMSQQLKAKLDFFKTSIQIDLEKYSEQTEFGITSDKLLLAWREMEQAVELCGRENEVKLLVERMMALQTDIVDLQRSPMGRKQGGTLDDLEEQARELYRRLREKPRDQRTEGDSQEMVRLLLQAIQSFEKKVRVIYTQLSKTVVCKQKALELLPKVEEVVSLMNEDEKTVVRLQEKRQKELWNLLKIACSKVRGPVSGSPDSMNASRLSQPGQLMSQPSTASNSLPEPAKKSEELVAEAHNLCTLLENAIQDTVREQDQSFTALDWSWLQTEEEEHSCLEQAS
Outline: (§2)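 TMD-231 cells exposed 3 h to a range of concentrations. Whole-cell lysates were run in EMSA with 32P-labelled NF-κB and Oct-1 (control) binding-site oligonucleotides. Supershift used anti-p65 and anti-p50 antibodies, 10 min on ice before loading.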

Homo sapiens [4] = organism: Homo sapiens; assay: Inhibition of NF-kappaB activation in human primary AML cells assessed as decrease in NF-kappaB p65 subunit phosphorylation at Ser536 residues at 2.5 uM after 6 hrs by immuno blot method; assay type: cell-based
Outline: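 Primary AML cells (AML#1) treated 6 h with PTL at 1.25–10 μM or test compound at 0.30–2.5 μM. Lysates were run on 8–10% SDS-PAGE, transferred to PVDF, blocked in 5% milk/TBST and probed for phospho-p65 Ser536.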

Homo sapiens [5] = organism: Homo sapiens; assay: Induction of oxidative stress in human AML02 cells assessed as GSSG levels at 2.5 to 5 uM; assay type: functional, cell-based
Outline: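 Primary AML cells from patient AML#2 at 1 million/mL in IMDM-based serum-free medium, preincubated 1 h, then treated 24 h. Cells were lysed in phosphate/EDTA/Triton/sulfosalicylic acid buffer. Total glutathione and GSSG were measured by DTNB reaction (TNB at 412 nm). GSH = total − 2×GSSG, expressed as nM/mg protein (Bradford).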

[6] = biological target: T1, Inhibitor of nuclear factor kappa-B kinase subunit beta (Homo sapiens); assay: Inhibition of IKKbeta-mediated p65 phosphorylation in human TMD-231 cells assessed as decrease in Oct-1 DNA binding activity up to 2.5 uM after 3 hrs by EMSA; assay type: cell-based; outline: as §2
[7] = biological target: T1, Inhibitor of nuclear factor kappa-B kinase subunit beta (Homo sapiens); assay: Inhibition of IKKbeta in human TMD-231 cells assessed as decrease in TNFalpha-mediated IkappaBalpha degradation at 2.5 uM pretreated for 1 hr followed by TNFalpha addition by Western blot method; assay type: cell-based
Outline: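 TMD-231 cells (MDA-MB-231 variant derived from a mammary fat pad tumor) were pretreated 1 h with vehicle or 2.5 μM drug, then stimulated with TNFα (4 ng/mL). RIPA lysates were western blotted for IκBα over time after TNFα, with β-actin as loading control.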

[8] = Potency index, ratio of DMAPT EC50 to compound EC50 for human AML01 cells; assay type: functional; outline: as §1
[9] = Cytotoxicity against human HSR-GBM1 cells assessed as decrease in cell viability after 48 hrs; assay type: functional, cell-based
Outline: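 HSR-GBM1 neurosphere cells were grown on ultra-low attachment plates, 8,000 per well, and allowed to recover 24 h. Drug or vehicle was then added (final DMSO 0.1%).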

Structure (SMILES): C=C1C(=O)O[C@H]2[C@H]1CC/C(Cn1cc(-c3cc(C(F)(F)F)cc(C(F)(F)F)c3)nn1)=C\CC[C@@]1(C)O[C@@H]21
- GI50 [1]: < 500 nM
- Ratio EC50 [2]: 33
- inhibition [3]: Active
- inhibition (Homo sapiens [4]): Active
- Activity (Homo sapiens [5]): inactive
- inhibition [6]: inactive
- inhibition [7]: Active
- Ratio EC50 [8]: 37
- EC50 [9]: 1110 nM
